Measurements: ChEMBL document CHEMBL2034949, “Small Molecule Inhibitors of Regulator of G Protein Signalling (RGS) Proteins” (ACS Med Chem Lett, 2012)
Active and inactive are the calls of the source. No cut-off for these calls is given here.

Experiments:
[1] = Selectivity ratio of IC50 for RGS8 to IC50 RGS4
[2] = Aqueous solubility of the compound at 500 uM; type: physicochemical; details: buffer
[3] = biological target: Regulator of G-protein signaling 4 (Homo sapiens, UniProt P49798); experiment: Inhibition of RGS4 interaction with Galpha0 protein by flow cytometry protein interaction assay
Summary of the method: (§1)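 Inhibition of Gαo binding to RGS4 or RGS8. IC50 taken as the average of two independent experiments.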

[4] = biological target: Muscarinic acetylcholine receptor M3 (Homo sapiens) (UniProt P20309); experiment: Activity at human muscarinic M3 receptor expressed in HEK293T cells assessed as increase in carbachol-induced intracellular calcium level at 10 uM after 30 to 45 mins by fluorimetry; type: functional, cell-based; details: HEK-293T
Summary of the method: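 HEK-293 cells stably expressing human M3 muscarinic receptor, plated overnight, loaded with Fluo4-NW for 30 min at 37 °C. Compound added at 10 uM final in 1% DMSO; baseline fluorescence read after 30-45 min, then carbachol injected (10 nM final). Intracellular Ca++ rise expressed as percent of baseline; triplicate determinations, DMSO control n=16.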

[5] = biological target: T1, Regulator of G-protein signaling 8 (Homo sapiens, UniProt P57771); experiment: Inhibition of RGS8 interaction with Galpha0 protein by flow cytometry protein interaction assay; summary of the method: as §1
T1 sequence (P57771 whole entry): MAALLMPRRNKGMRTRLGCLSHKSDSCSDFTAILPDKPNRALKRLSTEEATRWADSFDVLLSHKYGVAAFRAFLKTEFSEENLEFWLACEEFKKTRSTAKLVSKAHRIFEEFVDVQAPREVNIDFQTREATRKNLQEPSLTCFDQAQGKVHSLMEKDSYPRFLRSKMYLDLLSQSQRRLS

Chain of Muscarinic acetylcholine receptor M3 (Homo sapiens) (P20309 whole entry, looked up): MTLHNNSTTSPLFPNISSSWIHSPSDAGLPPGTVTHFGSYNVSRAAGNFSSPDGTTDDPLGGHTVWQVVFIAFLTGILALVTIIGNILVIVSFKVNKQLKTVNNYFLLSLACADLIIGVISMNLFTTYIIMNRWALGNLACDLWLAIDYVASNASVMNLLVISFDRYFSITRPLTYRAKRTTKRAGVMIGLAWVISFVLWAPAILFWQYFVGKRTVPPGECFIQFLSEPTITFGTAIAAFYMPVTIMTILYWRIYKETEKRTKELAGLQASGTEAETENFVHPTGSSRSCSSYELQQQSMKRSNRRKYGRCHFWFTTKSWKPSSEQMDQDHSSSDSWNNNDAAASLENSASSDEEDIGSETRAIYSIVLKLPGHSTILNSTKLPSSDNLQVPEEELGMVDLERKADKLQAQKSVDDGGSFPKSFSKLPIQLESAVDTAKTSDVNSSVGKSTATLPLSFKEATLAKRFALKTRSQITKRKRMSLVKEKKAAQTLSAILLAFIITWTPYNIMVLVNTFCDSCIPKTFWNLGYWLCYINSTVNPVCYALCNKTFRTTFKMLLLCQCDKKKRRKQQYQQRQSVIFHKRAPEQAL
Chain of Regulator of G-protein signaling 4 (P49798 whole entry): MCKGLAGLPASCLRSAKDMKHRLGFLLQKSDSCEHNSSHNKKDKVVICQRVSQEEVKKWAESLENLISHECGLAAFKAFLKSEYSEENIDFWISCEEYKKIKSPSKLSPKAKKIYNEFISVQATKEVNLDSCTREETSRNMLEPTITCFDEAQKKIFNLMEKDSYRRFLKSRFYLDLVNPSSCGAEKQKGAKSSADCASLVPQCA

Row | SMILES | Ratio IC50 [1] | also measured
1 | COc1ccc(-n2sc(=O)n(Cc3ccc(F)cc3)c2=O)cc1 | 1050 | –
2 | CCCCn1sc(=O)n(C)c1=O | 1210 | solubility [2]: soluble
3 | O=c1sn(-c2cccc(C(F)(F)F)c2)c(=O)n1Cc1ccccc1 | 286 | –
4 | CCn1sc(=O)n(Cc2ccc(F)cc2)c1=O | 842 | –
5 | Cc1ccc(-n2sc(=O)n(C)c2=O)cc1 | 445 | –
6 | CCn1sc(=O)n(CC(C)C)c1=O | 2680 | solubility [2]: soluble
7 | Cc1ccc(-n2sc(=O)n(Cc3cccc(Cl)c3)c2=O)cc1 | 1000 | –
8 | Cc1ccc(-n2sc(=O)n(Cc3ccc(F)cc3)c2=O)cc1 | 366 | IC50 [3]: 0.0301 µM; Activity [4]: Active; IC50 [5]: 11 µM
9 | CCn1sc(=O)n(CCOC)c1=O | 665 | Activity [4]: inactive
10 | O=c1sn(-c2ccccc2)c(=O)n1Cc1ccccc1 | 239 | –
11 | CCCCn1sc(=O)n(CCCC)c1=O | 4110 | solubility [2]: soluble
12 | CCCCn1sc(=O)n(CC(C)C)c1=O | 2540 | solubility [2]: soluble
13 | Cc1ccc(-n2sc(=O)n(Cc3ccc(Cl)c(Cl)c3)c2=O)cc1 | 460 | –
14 | Cc1ccc(-n2sc(=O)n(Cc3cccc(C)c3)c2=O)cc1 | 679 | –
15 | O=c1sn(-c2ccccc2)c(=O)n1Cc1ccc(F)cc1 | 380 | –
16 | CCCCn1c(=O)sn(C(C)(C)C)c1=O | 2220 | solubility [2]: soluble
17 | COc1ccc(-n2sc(=O)n(Cc3ccccc3)c2=O)cc1 | 515 | –
18 | COc1ccc(Cn2c(=O)sn(-c3ccc(C)cc3)c2=O)cc1 | 1780 | IC50 [3]: 0.176 µM
19 | O=c1sn(-c2cccc(C(F)(F)F)c2)c(=O)n1Cc1ccc(F)cc1 | 204 | –
20 | Cn1c(=O)sn(C(C)(C)C)c1=O | 2020 | solubility [2]: soluble

Row | SMILES | Ratio IC50 [1] | also measured
21 | O=c1sn(-c2cccc(Cl)c2)c(=O)n1Cc1ccccc1 | 335 | –
22 | CCCCn1sc(=O)n(Cc2ccc(F)cc2)c1=O | 2020 | –
23 | Cc1ccc(-n2sc(=O)n(Cc3ccccc3)c2=O)cc1 | 519 | –
24 | Cc1cccc(-n2sc(=O)n(Cc3ccc(F)cc3)c2=O)c1 | 59 | –
25 | O=c1sn(-c2ccc(Cl)cc2)c(=O)n1Cc1ccc(F)cc1 | 564 | –
26 | Cc1ccc(-n2sc(=O)n(CC(C)C)c2=O)cc1 | 550 | –
27 | O=c1sn(-c2ccc(Cl)c(Cl)c2)c(=O)n1Cc1ccc(F)cc1 | 481 | –
28 | Cc1ccc(Cn2sc(=O)n(Cc3ccc(F)cc3)c2=O)cc1 | 3090 | –
29 | Cc1ccc(CN2C(=O)CN(c3ccc(C)cc3)C2=O)cc1 | – | IC50 [3]: > 100 µM; IC50 [5]: > 100 µM
30 | Cc1ccc(Cn2c(=O)sn(-c3ccc(C)cc3)c2=O)cc1 | 1340 | –
31 | Cc1ccc(Cn2sc(=O)n(Cc3ccccc3)c2=O)cc1 | 2840 | –
32 | CCCCn1c(=O)sn(CC)c1=O | – | Activity [4]: inactive; solubility [2]: soluble
33 | O=c1sn(-c2ccc(Cl)c(Cl)c2)c(=O)n1Cc1ccccc1 | 149 | –
34 | CC(C)Cn1c(=O)sn(C(C)(C)C)c1=O | 6660 | solubility [2]: soluble
35 | O=c1sn(-c2ccc(Cl)cc2)c(=O)n1Cc1ccccc1 | 183 | –
36 | Cc1ccc(-n2sc(=O)n(Cc3ccc(Cl)cc3)c2=O)cc1 | 2170 | –
37 | Cc1cccc(-n2sc(=O)n(Cc3ccccc3)c2=O)c1 | 558 | –
38 | O=c1sn(-c2cccc(Cl)c2)c(=O)n1Cc1ccc(F)cc1 | 245 | –
39 | CCn1sc(=O)n(C)c1=O | 1660 | solubility [2]: soluble
40 | CCCCn1c(=O)sn(-c2ccc(C)cc2)c1=O | 483 | –
